Active and inactive are the calls of the source. The rule behind the calls is not given here.
Tests used:
[1] = target: T1, 5-hydroxytryptamine receptor 2A (Homo sapiens, UniProt P28223); test: Positive allosteric modulation of 5HT2A receptor (unknown origin) expressed in HEK293 cells co-expressing NFAT-RE assessed as increase in serotonin-induced reponse after 6 to 12 hrs by Bright-Glo luciferase reporter gene assay; type: cell-based
Summary of the method: (§1)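 Transiently co-transfected HEK293T cells expressing 5-HT2A, 5-HT2B or 5-HT2C with NFAT-RE luciferase, 50,000 cells/well. Test compound added first at 10 µM, 1 µM or 100 nM, in triplicate. A 5-HT concentration-response (10 µM to 0.01 nM) followed, then 6-12 h incubation. Bright-Glo luminescence was fitted by non-linear regression, with Emax normalized to 5-HT alone (100%). n=3-4.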

[2] = target: T2, 5-hydroxytryptamine receptor 2C (Homo sapiens) (UniProt P28335); test: Agonist activity at 5HT2C receptor (unknown origin) expressed in HEK293 cells co-expressing NFAT-RE after 6 to 12 hrs by Bright-Glo luciferase reporter gene assay; type: cell-based
T2 sequence (whole entry): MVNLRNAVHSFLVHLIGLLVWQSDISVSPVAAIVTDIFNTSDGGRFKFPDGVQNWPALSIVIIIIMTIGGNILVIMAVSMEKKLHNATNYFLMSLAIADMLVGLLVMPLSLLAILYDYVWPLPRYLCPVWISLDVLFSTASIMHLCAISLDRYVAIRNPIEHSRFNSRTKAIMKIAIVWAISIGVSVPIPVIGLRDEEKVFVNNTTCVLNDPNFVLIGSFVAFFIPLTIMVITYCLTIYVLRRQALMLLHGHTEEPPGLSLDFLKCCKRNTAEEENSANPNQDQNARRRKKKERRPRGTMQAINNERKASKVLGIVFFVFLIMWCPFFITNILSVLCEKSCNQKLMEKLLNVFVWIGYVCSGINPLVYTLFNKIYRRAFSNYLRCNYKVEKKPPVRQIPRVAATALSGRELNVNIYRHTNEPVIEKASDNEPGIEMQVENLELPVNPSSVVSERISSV
Summary of the method: (§2)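 HEK293T cells transiently co-transfected (PEI) with 0.1 µg/well receptor plasmid (5-HT2A, 5-HT2B or 5-HT2C) plus 0.1 µg/well NFAT-RE luciferase reporter, plated 50,000 cells/well 24 h before treatment. Compounds tested in triplicate from 10 µM down to 0.01 nM in HBSS/20 mM HEPES pH 7.4, incubated 6-12 h. Luminescence read within 5 min of Bright-Glo (1 mg/ml final). RLU fitted by non-linear regression; 5-HT Emax set to 100%.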

[3] = target: T3, 5-hydroxytryptamine receptor 2B (Homo sapiens, UniProt P41595); test: Negative allosteric modulation of 5HT2B receptor (unknown origin) expressed in HEK293 cells co-expressing NFAT-RE assessed as reduction in serotonin-induced reponse after 6 to 12 hrs by Bright-Glo luciferase reporter gene assay; type: cell-based; summary of the method: as §1
T3 sequence (P41595 whole entry): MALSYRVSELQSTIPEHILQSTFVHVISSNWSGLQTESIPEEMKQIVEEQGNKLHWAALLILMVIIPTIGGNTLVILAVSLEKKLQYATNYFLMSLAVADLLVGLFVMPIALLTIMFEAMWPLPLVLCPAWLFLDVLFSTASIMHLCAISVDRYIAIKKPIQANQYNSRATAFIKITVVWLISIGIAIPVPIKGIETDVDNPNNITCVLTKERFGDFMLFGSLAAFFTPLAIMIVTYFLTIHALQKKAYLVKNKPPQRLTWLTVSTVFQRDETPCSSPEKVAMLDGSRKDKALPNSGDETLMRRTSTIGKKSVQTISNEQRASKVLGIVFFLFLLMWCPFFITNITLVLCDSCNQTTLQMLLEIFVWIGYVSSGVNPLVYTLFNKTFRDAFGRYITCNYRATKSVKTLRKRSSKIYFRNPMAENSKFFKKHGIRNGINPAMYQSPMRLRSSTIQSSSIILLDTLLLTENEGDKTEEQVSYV

[4] = target: T3, 5-hydroxytryptamine receptor 2B; test: Positive allosteric modulation of 5HT2B receptor (unknown origin) expressed in HEK293 cells co-expressing NFAT-RE assessed as increase in serotonin-induced reponse after 6 to 12 hrs by Bright-Glo luciferase reporter gene assay; type: cell-based; summary of the method: as §1
[5] = target: T2, 5-hydroxytryptamine receptor 2C (Homo sapiens); test: Positive allosteric modulation of 5HT2C receptor (unknown origin) expressed in HEK293 cells co-expressing NFAT-RE assessed as increase in serotonin-induced reponse at 100 nM after 6 to 12 hrs by Bright-Glo luciferase reporter gene assay relative to serotonin; type: cell-based; summary of the method: as §1
[6] = target: T4, 5-hydroxytryptamine receptor 2C (Homo sapiens, UniProt P28335); test: Positive allosteric modulation of 5HT2C receptor (unknown origin) expressed in HEK293 cells co-expressing NFAT-RE assessed as increase in serotonin-induced reponse after 6 to 12 hrs by Bright-Glo luciferase reporter gene assay; type: cell-based; summary of the method: as §1
T4 sequence (P28335 whole entry): T2 sequence (whole entry)

[7] = target: T1, 5-hydroxytryptamine receptor 2A; test: Agonist activity at 5HT2A receptor (unknown origin) expressed in HEK293 cells co-expressing NFAT-RE after 6 to 12 hrs by Bright-Glo luciferase reporter gene assay; type: cell-based; summary of the method: as §2
[8] = target: T2, 5-hydroxytryptamine receptor 2C (Homo sapiens); test: Positive allosteric modulation of 5HT2C receptor (unknown origin) expressed in HEK293 cells co-expressing NFAT-RE assessed as increase in serotonin-induced reponse at 1 uM after 6 to 12 hrs by Bright-Glo luciferase reporter gene assay relative to serotonin; type: cell-based; summary of the method: as §1
Rattus norvegicus [9] = test: Induction of anorexia in Sprague-Dawley rat assessed as suppression of food intake at 2 pmol, icv measured after 3 to 6 hrs; type: functional, organism-based
Summary of the method: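 Adult SD rats (150-200 g) on a 12 h light/dark cycle at 22 °C, cannulated in the right ventricle. Rats were fasted 4 h with free access to water, then dosed i.c.v. with 2 pmol/rat (2 µL) in aCSF vehicle; lorcaserin 2 pmol/rat served as positive control. Weighed pellets were given 10 min later, and remaining food plus spillage was weighed at 3, 6 and 24 h; n=4.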

[10] = target: T2, 5-hydroxytryptamine receptor 2C (Homo sapiens); test: Positive allosteric modulation of 5HT2C receptor (unknown origin) expressed in HEK293 cells co-expressing NFAT-RE assessed as increase in serotonin-induced intracellular calcium flux at 1 uM preincubated for 15 mins followed by serotonin stimulation and measured for 120 secs by Fluo-4NW dye based fluorescence assay relative to serotonin; type: functional, cell-based
Summary of the method: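 5-HT2C-transfected HEK293T cells, 50,000 cells/well, loaded with Fluo-4NW calcium dye. Compound (1 µM) preincubated 15 min. 5-HT then added at 35 µl/min and fluorescence (ex 494/em 516 nm) recorded for 120 s. Fold change was calculated against baseline from the first 5 s before ligand addition. Emax normalized to 5-HT alone.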

Rattus norvegicus [11] = test: Induction of anorexia in Sprague-Dawley rat assessed as suppression of food intake at 2 pmol, icv measured after 24 hrs; type: functional, organism-based
Summary of the method: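 Adult SD rats (150-200 g) on a 12 h light/dark cycle at 22 °C, with a cannula in the right ventricle (AP -0.9, ML -1.5, DV -3.5). Rats were food-deprived for 4 h with water available. Compound given i.c.v. at 2 pmol/rat in 2 µL, vehicle aCSF; lorcaserin 2 pmol as positive control. Weighed pellets were supplied 10 min later. Remaining food including spillage was weighed at 3, 6 and 24 h; n=4.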

[12] = target: T3, 5-hydroxytryptamine receptor 2B; test: Agonist activity at 5HT2B receptor (unknown origin) expressed in HEK293 cells co-expressing NFAT-RE after 6 to 12 hrs by Bright-Glo luciferase reporter gene assay; type: cell-based; summary of the method: as §2
5HT2B receptor = 5HT2B receptor (Homo sapiens, UniProt P41595); test: Positive allosteric modulation of 5HT2B receptor (unknown origin) expressed in HEK293 cells co-expressing NFAT-RE assessed as increase in serotonin-induced reponse at 1 uM after 6 to 12 hrs by Bright-Glo luciferase reporter gene assay relative to serotonin; type: cell-based; conditions: HEK293 cells expressing 5HT2B receptor and NFAT-RE reporter; summary of the method: as §1
Chain of 5HT2B receptor (P41595 whole entry): as above

[13] = target: T2, 5-hydroxytryptamine receptor 2C (Homo sapiens); test: Positive allosteric modulation of 5HT2C receptor (unknown origin) expressed in HEK293 cells co-expressing NFAT-RE assessed as increase in serotonin-induced reponse at 10 uM after 6 to 12 hrs by Bright-Glo luciferase reporter gene assay relative to serotonin; type: cell-based; summary of the method: as §1
5HT2A receptor = 5HT2A receptor (Homo sapiens, UniProt P28223); test: Positive allosteric modulation of 5HT2A receptor (unknown origin) expressed in HEK293 cells co-expressing NFAT-RE assessed as increase in serotonin-induced reponse at 1 uM after 6 to 12 hrs by Bright-Glo luciferase reporter gene assay relative to serotonin; type: cell-based; conditions: HEK293 cells expressing 5HT2A receptor and NFAT-RE reporter; summary of the method: as §1
Chain of 5HT2A receptor (P28223 whole entry): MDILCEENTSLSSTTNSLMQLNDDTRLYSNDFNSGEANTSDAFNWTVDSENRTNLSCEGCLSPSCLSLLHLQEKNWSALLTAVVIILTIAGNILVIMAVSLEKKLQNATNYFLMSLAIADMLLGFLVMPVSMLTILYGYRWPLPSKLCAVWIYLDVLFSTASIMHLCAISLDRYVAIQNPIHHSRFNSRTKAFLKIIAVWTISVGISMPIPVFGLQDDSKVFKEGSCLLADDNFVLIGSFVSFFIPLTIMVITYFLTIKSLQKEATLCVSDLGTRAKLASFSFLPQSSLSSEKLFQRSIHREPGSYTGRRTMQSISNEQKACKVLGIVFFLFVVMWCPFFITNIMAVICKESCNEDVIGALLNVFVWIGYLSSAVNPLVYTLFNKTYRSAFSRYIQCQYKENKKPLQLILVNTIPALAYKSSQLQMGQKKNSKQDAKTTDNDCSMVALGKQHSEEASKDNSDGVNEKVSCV

[14] = target: T2, 5-hydroxytryptamine receptor 2C (Homo sapiens); test: Agonist activity at 5HT2C receptor (unknown origin) expressed in HEK293 cells co-expressing NFAT-RE at 10 uM after 6 to 12 hrs by Bright-Glo luciferase reporter gene assay; type: cell-based
Summary of the method: (§3)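 Primary screen at 5-HT2C in transiently co-transfected HEK293T (receptor plus NFAT-RE luciferase plasmids, 50,000 cells/well). Compounds tested in triplicate at a final 10 µM in HEPES-buffered HBSS pH 7.4 and incubated 6-12 h. Luminescence read within 5 min of Bright-Glo (1 mg/ml final). Signal normalized to the 5-HT maximal response.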

[15] = target: T2, 5-hydroxytryptamine receptor 2C (Homo sapiens); test: Agonist activity at 5HT2C receptor (unknown origin) expressed in HEK293 cells co-expressing NFAT-RE at 10 uM after 6 to 12 hrs by Bright-Glo luciferase reporter gene assay relative to control; type: cell-based; summary of the method: as §3

T1 sequence (P28223 whole entry): as above

- EC50 [1]: 0.038 µM
- Activity [2]: inactive
- Activity [3]: Dose-dependent effect
- EC50 [4]: 0.0117 µM
- Activity [5]: Active
- EC50 [6]: 0.00501 µM
- Activity [7]: Not Active
- Emax [8]: 139 to 146%
- Emax [10]: 124%
- Activity [12]: Not Active
- Emax at 1 µM (5HT2B receptor): 118%
- Emax [13]: 149%
- Emax at 1 µM (5HT2A receptor): 99%
- Activity [14]: inactive
- fold change (FC) [15]: 2
Structure (SMILES): O=C(c1ccc(N2CCN(Cc3ccccc3)CC2)cc1)C1CC1
- Activity (Rattus norvegicus [9]): Active
- Activity (Rattus norvegicus [11]): inactive
